According to ChEMBL document CHEMBL4118021, “Studies of TAK1-centered polypharmacology with novel covalent TAK1 inhibitors” (Bioorg Med Chem, 2017):
One block for each compound: values may come before it. Calls of active or inactive are those of the source. No cut-off for these calls is given here.

How the values were obtained:
Format in all cases: cell-based
[1] = biological target: Serine/threonine-protein kinase MARK1 (Homo sapiens) (UniProt Q9P0L2); assay: Inhibition of MARK1 in human SKCO1 cells at 1 uM after 4 hrs using biotin labeled EVAVKIIDK probe by mass-spectrometric analysis relative to control
[2] = biological target: A-kinase anchor protein 12 (Homo sapiens) (UniProt Q02952); assay: Binding affinity to AKAP12 in human NCI-H23 cells at 1 uM by mass spectrometry based pull down assay
How it was run: (§1)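 NCI-H23 or NCI-H358 cells were grown and lysed. Lysates were incubated overnight at 4 °C with 1 μM biotinylated covalent probe or DMSO, then pulled down on streptavidin beads. Proteins were run on polyacrylamide gels and stained with Coomassie. Bands were excised, digested and identified by mass spectrometry.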

[3] = biological target: Membrane-associated progesterone receptor component 1 (Homo sapiens) (UniProt O00264); assay: Binding affinity to PGRMC1 in human NCI-H23 cells at 1 uM by mass spectrometry based pull down assay
[4] = biological target: DnaJ homolog subfamily A member 2 (Homo sapiens) (UniProt O60884); assay: Binding affinity to DNAJA2 in human NCI-H23 cells at 1 uM by mass spectrometry based pull down assay
[5] = biological target: Actin-related protein 2/3 complex subunit 2 (Homo sapiens) (UniProt O15144); assay: Binding affinity to ARPC2 in human NCI-H23 cells at 1 uM by mass spectrometry based pull down assay
[6] = biological target: Actin-related protein 3 (Homo sapiens) (UniProt P61158); assay: Binding affinity to ACTR3 in human NCI-H23 cells at 1 uM by mass spectrometry based pull down assay; how it was run: as §1
[7] = biological target: Calmodulin-2 (Homo sapiens) (UniProt P0DP24); assay: Binding affinity to CALM2 in human NCI-H23 cells at 1 uM by mass spectrometry based pull down assay
[8] = biological target: Tubulin alpha-1A chain (Homo sapiens) (UniProt Q71U36); assay: Binding affinity to TUBA1A in human NCI-H23 cells at 1 uM by mass spectrometry based pull down assay
[9] = biological target: Dolichyl-diphosphooligosaccharide--protein glycosyltransferase subunit 1 (Homo sapiens) (UniProt P04843); assay: Binding affinity to RPN1 in human NCI-H23 cells at 1 uM by mass spectrometry based pull down assay
[10] = biological target: Deoxyribose-phosphate aldolase (Homo sapiens) (UniProt Q9Y315); assay: Binding affinity to DERA in human NCI-H23 cells at 1 uM by mass spectrometry based pull down assay
Deoxyribose-phosphate aldolase (Homo sapiens), sequence (Q9Y315 whole entry): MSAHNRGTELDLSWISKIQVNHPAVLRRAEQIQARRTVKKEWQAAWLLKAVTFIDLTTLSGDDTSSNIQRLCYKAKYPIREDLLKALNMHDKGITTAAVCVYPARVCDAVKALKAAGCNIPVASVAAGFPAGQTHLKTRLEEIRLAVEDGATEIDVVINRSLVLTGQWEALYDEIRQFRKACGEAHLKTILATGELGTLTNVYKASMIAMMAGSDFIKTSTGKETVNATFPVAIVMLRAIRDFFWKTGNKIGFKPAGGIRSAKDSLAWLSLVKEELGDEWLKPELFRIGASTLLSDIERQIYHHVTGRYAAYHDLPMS

[11] = biological target: WD repeat and HMG-box DNA-binding protein 1 (Homo sapiens) (UniProt O75717); assay: Binding affinity to WDHD1 in human NCI-H23 cells at 1 uM by mass spectrometry based pull down assay
[12] = biological target: Interleukin-1 receptor-associated kinase 1 (Homo sapiens) (UniProt P51617); assay: Binding affinity to IRAK1 in human NCI-H23 cells at 1 uM by mass spectrometry based pull down assay
Interleukin-1 receptor-associated kinase 1 (Homo sapiens), sequence (P51617 whole entry, looked up): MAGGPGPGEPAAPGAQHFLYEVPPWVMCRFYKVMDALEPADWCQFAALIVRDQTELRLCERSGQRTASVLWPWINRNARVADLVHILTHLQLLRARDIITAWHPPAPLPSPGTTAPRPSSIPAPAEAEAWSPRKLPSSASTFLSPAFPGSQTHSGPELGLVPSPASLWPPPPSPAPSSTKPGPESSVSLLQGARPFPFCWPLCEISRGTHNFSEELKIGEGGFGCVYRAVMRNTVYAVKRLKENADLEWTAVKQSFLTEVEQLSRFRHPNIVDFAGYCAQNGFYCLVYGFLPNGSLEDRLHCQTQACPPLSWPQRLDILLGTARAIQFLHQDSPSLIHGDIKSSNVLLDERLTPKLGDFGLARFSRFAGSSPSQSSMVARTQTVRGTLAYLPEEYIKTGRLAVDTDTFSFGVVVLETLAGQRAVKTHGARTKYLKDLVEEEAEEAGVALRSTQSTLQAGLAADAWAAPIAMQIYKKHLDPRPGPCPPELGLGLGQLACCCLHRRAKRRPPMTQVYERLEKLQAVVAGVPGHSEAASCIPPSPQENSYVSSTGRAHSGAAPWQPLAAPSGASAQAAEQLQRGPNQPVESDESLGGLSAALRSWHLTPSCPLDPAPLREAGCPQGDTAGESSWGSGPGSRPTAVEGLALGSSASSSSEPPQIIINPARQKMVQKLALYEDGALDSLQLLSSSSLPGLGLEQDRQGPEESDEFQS

[13] = biological target: Small ribosomal subunit protein uS7m (Homo sapiens) (UniProt Q9Y2R9); assay: Binding affinity to MRPS7 in human NCI-H23 cells at 1 uM by mass spectrometry based pull down assay
[14] = biological target: Prefoldin subunit 2 (Homo sapiens) (UniProt Q9UHV9); assay: Binding affinity to PFDN2 in human NCI-H23 cells at 1 uM by mass spectrometry based pull down assay
[15] = biological target: TBC1 domain family member 15 (Homo sapiens) (UniProt Q8TC07); assay: Binding affinity to TBC1D15 in human NCI-H23 cells at 1 uM by mass spectrometry based pull down assay
TBC1 domain family member 15 (Homo sapiens), sequence (Q8TC07 whole entry, the tested form may be a part): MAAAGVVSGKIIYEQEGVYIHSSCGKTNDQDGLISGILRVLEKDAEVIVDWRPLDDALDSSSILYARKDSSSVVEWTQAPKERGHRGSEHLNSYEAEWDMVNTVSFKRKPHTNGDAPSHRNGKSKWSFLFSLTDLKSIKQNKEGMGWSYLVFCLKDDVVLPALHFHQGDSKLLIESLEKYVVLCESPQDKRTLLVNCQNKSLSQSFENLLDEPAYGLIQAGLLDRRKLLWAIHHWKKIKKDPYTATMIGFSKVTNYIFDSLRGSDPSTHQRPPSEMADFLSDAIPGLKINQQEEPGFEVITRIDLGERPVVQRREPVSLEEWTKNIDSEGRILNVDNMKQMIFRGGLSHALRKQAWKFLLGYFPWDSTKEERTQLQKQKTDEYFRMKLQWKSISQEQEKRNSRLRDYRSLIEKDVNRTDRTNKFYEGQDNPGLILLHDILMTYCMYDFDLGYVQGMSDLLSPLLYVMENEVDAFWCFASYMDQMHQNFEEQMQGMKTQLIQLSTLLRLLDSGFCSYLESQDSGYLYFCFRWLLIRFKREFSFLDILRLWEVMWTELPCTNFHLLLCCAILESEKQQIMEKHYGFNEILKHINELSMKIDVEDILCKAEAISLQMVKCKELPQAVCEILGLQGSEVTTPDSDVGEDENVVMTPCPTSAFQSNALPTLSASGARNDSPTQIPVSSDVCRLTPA

[16] = biological target: Glutamine--fructose-6-phosphate aminotransferase [isomerizing] 1 (Homo sapiens) (UniProt Q06210); assay: Binding affinity to GFPT1 in human NCI-H23 cells at 1 uM by mass spectrometry based pull down assay
[17] = biological target: Inosine-5'-monophosphate dehydrogenase 1 (Homo sapiens) (UniProt P20839); assay: Binding affinity to IMPDH1 in human NCI-H23 cells at 1 uM by mass spectrometry based pull down assay
[18] = biological target: Aurora kinase B (Homo sapiens) (UniProt Q96GD4); assay: Binding affinity to AURKB in human NCI-H23 cells at 1 uM by mass spectrometry based pull down assay
Aurora kinase B (Homo sapiens), sequence (Q96GD4 whole entry): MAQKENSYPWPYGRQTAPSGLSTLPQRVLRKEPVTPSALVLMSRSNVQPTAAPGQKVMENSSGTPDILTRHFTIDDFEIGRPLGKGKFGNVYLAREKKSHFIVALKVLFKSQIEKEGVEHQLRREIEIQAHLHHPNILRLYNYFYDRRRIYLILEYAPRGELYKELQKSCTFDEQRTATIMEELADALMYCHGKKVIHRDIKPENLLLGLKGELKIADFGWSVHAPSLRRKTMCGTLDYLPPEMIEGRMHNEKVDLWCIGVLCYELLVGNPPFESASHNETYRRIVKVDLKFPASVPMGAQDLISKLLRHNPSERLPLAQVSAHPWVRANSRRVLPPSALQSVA

[19] = biological target: Thioredoxin-related transmembrane protein 1 (Homo sapiens) (UniProt Q9H3N1); assay: Binding affinity to TMX1 in human NCI-H23 cells at 1 uM by mass spectrometry based pull down assay
Thioredoxin-related transmembrane protein 1 (Homo sapiens), sequence (Q9H3N1 whole entry): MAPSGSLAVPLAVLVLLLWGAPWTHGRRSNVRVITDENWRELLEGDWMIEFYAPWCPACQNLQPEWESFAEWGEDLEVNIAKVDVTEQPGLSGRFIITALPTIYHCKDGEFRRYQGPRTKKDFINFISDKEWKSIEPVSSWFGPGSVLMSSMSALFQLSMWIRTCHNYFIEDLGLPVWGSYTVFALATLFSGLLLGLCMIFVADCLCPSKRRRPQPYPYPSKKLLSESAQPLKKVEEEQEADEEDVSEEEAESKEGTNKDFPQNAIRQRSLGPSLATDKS

[20] = biological target: Pyrroline-5-carboxylate reductase 2 (Homo sapiens) (UniProt Q96C36); assay: Binding affinity to PYCR2 in human NCI-H358 cells at 1 uM by mass spectrometry based pull down assay
[21] = biological target: Delta-1-pyrroline-5-carboxylate synthase (Homo sapiens) (UniProt P54886); assay: Binding affinity to ALDH18A1 in human NCI-H358 cells at 1 uM by mass spectrometry based pull down assay; how it was run: as §1
Delta-1-pyrroline-5-carboxylate synthase (Homo sapiens), sequence (P54886 whole entry): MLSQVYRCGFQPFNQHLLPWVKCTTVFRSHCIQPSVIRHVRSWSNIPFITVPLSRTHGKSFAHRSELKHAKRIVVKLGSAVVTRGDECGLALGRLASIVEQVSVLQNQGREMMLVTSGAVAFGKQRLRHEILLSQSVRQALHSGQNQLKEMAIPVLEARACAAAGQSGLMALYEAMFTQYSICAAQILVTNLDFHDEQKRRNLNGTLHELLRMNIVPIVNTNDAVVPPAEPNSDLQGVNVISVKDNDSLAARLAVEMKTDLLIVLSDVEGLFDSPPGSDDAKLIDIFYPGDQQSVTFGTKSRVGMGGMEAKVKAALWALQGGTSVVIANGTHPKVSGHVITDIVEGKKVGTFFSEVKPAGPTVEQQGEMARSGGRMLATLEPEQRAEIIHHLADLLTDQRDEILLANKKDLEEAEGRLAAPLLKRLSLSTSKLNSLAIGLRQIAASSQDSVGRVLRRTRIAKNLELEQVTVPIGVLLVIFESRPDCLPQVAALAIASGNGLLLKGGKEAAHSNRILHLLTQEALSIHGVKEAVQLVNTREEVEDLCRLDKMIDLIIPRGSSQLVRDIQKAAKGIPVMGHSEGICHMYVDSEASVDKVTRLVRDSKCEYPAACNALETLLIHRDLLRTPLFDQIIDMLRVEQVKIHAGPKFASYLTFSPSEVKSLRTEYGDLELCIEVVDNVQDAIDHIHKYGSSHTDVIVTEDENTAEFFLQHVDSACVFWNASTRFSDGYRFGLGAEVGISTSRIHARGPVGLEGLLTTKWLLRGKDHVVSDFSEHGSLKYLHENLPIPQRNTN

[22] = biological target: Bifunctional glutamate/proline--tRNA ligase (Homo sapiens) (UniProt P07814); assay: Binding affinity to EPRS in human NCI-H358 cells at 1 uM by mass spectrometry based pull down assay
Bifunctional glutamate/proline--tRNA ligase (Homo sapiens), sequence (P07814 whole entry): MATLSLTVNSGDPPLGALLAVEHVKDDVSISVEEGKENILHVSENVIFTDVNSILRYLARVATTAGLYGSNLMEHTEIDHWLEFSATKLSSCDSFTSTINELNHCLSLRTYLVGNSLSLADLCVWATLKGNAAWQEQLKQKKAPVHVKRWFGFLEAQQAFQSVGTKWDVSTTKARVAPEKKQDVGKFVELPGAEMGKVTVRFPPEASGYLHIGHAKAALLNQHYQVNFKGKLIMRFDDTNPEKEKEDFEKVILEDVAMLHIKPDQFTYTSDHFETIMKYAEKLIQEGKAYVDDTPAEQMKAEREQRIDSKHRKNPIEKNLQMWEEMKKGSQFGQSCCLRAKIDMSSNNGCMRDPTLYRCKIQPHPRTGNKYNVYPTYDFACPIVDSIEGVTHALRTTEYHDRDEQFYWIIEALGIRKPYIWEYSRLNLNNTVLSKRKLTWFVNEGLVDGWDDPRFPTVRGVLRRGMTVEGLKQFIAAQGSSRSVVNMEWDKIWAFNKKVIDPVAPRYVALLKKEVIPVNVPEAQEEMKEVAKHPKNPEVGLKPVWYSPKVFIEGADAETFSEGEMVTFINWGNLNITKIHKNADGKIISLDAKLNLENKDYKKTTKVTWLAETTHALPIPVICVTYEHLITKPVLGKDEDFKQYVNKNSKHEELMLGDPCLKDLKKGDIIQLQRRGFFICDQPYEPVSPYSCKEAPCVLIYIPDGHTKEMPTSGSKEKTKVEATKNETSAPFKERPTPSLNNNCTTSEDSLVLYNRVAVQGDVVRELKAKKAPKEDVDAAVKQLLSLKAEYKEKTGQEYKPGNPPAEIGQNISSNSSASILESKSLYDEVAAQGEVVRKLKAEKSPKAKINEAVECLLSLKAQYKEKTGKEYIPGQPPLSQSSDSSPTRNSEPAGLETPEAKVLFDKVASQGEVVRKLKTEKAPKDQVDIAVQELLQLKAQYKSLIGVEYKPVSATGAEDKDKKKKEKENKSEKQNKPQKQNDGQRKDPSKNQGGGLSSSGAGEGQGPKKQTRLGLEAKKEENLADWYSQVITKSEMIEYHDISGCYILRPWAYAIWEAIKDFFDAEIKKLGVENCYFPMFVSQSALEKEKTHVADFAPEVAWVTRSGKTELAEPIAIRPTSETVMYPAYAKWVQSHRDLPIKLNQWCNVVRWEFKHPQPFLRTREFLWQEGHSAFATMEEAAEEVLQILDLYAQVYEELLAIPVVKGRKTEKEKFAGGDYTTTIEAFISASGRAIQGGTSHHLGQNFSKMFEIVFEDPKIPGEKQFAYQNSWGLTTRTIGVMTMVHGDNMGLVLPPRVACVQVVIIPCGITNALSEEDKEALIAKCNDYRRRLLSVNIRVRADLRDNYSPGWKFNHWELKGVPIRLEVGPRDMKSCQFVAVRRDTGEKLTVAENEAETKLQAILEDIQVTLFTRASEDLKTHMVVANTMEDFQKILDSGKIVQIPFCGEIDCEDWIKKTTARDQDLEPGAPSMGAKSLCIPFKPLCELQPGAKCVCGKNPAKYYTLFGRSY

[23] = biological target: 80S Ribosome (Homo sapiens) (UniProt P08865+P42677+P62753+P15880+P23396+P61247+P62701+P22090+P46782+P62081+P62241+P46781+P46783+P62280+P25398+P62277+P62263+P62841+P62244+P62249+P08708+P62269+P39019+P60866+P63220+P62266+P62847+P62851+P62854+P62979+P62857+P62273+P62861+P39023+P36578+P46777+Q02878+P18124+P62424+P62917+P32969+P27635+P62906+P62913+P30050+P26373+P40429+P50914+P61313+P18621+Q07020+Q02543+P84098+P46778+P35268+P62829+P62750+P83731+P61254+P61353+P46776+P46779+P47914+P62888+P62899+P62910+P49207+P42766+P18077+Q9Y3U8+P83881+P61927+P61513+P63173+P62891+P62945+P05388+P05386); assay: Binding affinity to RPS11 in human NCI-H358 cells at 1 uM by mass spectrometry based pull down assay
[24] = biological target: Mitotic interactor and substrate of PLK1 (Homo sapiens) (UniProt Q8IVT2); assay: Binding affinity to MISP in human NCI-H358 cells at 1 uM by mass spectrometry based pull down assay
[25] = biological target: Serine/threonine-protein phosphatase 2A catalytic subunit beta isoform (Homo sapiens) (UniProt P62714); assay: Binding affinity to PPP2CB in human NCI-H358 cells at 1 uM by mass spectrometry based pull down assay
Serine/threonine-protein phosphatase 2A catalytic subunit beta isoform (Homo sapiens), sequence (P62714 whole entry, canonical isoform): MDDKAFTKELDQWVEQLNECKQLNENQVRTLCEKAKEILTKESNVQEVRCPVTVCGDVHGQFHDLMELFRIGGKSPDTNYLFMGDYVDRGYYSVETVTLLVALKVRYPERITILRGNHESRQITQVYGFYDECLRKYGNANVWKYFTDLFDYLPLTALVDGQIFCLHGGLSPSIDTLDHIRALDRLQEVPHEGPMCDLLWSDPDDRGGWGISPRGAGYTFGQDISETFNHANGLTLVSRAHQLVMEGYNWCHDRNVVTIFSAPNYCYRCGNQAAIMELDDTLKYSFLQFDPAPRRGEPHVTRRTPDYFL

[26] = biological target: Methionine--tRNA ligase, cytoplasmic (Homo sapiens) (UniProt P56192); assay: Binding affinity to MARS in human NCI-H358 cells at 1 uM by mass spectrometry based pull down assay
[27] = biological target: Protein transport protein Sec23A (Homo sapiens) (UniProt Q15436); assay: Binding affinity to SEC23A in human NCI-H358 cells at 1 uM by mass spectrometry based pull down assay

Compound: C=CC(=O)Nc1ccccc1Nc1nc(Nc2ccc(N3CCN(C)CC3)cc2)ncc1Cl
- inhibition [1]: -5.7%

- Activity [2]: Active
- Activity [3]: Active
- Activity [4]: Active
- Activity [5]: Active
- Activity [6]: Active
- Activity [7]: Active
- Activity [8]: Active
- Activity [9]: Active
- Activity [10]: Active
- Activity [11]: Active
- Activity [12]: Active
- Activity [13]: Active
- Activity [14]: Active
- Activity [15]: Active
- Activity [16]: Active
- Activity [17]: Active
- Activity [18]: Active
- Activity [19]: Active
- Activity [20]: Active
- Activity [21]: Active
- Activity [22]: Active
- Activity [23]: Active
- Activity [24]: Active
- Activity [25]: Active
- Activity [26]: Active
- Activity [27]: Active
Compound: C=CC(=O)Nc1ccccc1Nc1nc(Nc2ccc(N3CCN(CCOCCOCCOCCNC(=O)CCCC[C@@H]4SC[C@@H]5NC(=O)N[C@@H]54)CC3)cc2)ncc1Cl
